This is a sample that favours compounds with a hit; in the whole collection about 4.5% have one here.
MrgX1 antagonist: human MrgX1 receptor antagonism, primary screen; MRGX1-HEK293 calcium flux, Fluo-4, BAM8-22 antagonism; stronger effect = lower value; B-score at 10 µM; hit rate 1.3% among 310,000; Q96LB2;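 active = calcium-response B-score plate-corrected more than 3 library SD below zero, starting fluorescence within 5 deviations, no agonist response on first addition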;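 note: peak minus trough fluorescence over baseline after final BAM8-22 challenge near maximal dose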
Target sequence (Q96LB2 whole entry, looked up): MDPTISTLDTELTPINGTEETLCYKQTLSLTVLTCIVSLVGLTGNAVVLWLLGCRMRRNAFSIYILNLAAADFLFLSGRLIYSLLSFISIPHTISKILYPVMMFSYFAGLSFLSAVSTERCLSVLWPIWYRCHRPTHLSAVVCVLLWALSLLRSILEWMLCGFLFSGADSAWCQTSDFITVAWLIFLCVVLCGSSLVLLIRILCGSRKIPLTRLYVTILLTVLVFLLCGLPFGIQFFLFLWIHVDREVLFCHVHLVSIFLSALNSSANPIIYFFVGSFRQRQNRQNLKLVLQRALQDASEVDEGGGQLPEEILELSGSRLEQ
RGS4 inh: human RGS4 inhibition. B-score at 10 µM. hit rate 0.45% among 310,000. HEK293 M3R/RGS4 inducible, Fluo-4 calcium flux; stronger effect = higher value; triggered by carbachol at its EC20;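 active = B-score, a plate-corrected calcium signal, over three deviations above library mean, with baseline fluorescence within five deviations of library mean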;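 note: RGS4 expression induced by doxycycline in cells with stable M3 receptor; B-score is computed from the integrated fluorescence ratio over baseline after carbachol; higher B-score means a larger calcium signal and so more RGS4 inhibition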
PHOSPHO1 inh: inhibitors of human PHOSPHO1 phosphatase; recombinant PHOSPHO1, absorbance phosphatase assay; inhibition, % at 13.3 µM; hit rate 1.1% among 290,000; AID 1565; in the data active = inhibition above about 60%
Target sequence (Q8TCT1 whole entry, looked up): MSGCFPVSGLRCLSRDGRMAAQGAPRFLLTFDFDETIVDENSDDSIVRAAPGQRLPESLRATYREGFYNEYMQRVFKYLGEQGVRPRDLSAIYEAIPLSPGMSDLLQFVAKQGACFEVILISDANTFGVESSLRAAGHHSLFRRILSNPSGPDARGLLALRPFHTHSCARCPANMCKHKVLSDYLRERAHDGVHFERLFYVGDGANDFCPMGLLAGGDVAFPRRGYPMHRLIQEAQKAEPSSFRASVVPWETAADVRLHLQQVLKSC
RGS4 pot: RGS4 potentiation or activation | HEK293 M3R/inducible RGS4, carbachol calcium flux Fluo4; stronger effect = lower value | B-score at 10 µM | hit rate 0.92% among 310,000;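 active = B-score of the integrated calcium signal more than 4 SD below the library mean, with starting fluorescence not abnormally high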;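 note: negative B-score means reduced calcium response which marks RGS4 activation or potentiation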
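Assay system: HEK293 FlpIn-TREx cells, stable M3R, doxycycline-inducible RGS4 / Probe or stimulus: carbachol, ECmax concentration / Times: overnight RGS4 induction, 30 min dye load 37 °C, 20 min compound RT / Signal: kinetic calcium fluorescence imaging with Fluo4-AM dye, 2 µM / Measure: Agonist-evoked peak-minus-minimum fluorescence over baseline, integrated ratio, B score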
MrgX1 agonist: human MrgX1 receptor agonism, primary screen | MrgX1-HEK293 cells, Fluo-4 calcium fluorescence, agonist mode; stronger effect = higher value | B-score at 10 µM | AID 588627 | hit rate 0.44% among 310,000;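 active = calcium response B-score plate-corrected fluorescence ratio at least 3 library SD, with starting fluorescence B-score inside 5 SD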
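Assay system: MrgX1-expressing HEK293 cells / Amount: fifteen thousand cells per well / Doses: test compound in the initial addition of three / Timing: cells plated overnight, dye loaded 0.5 h 37 °C, 0.5 h room temperature / Technique: kinetic calcium dye fluorescence, Fluo-4 NW / Control set: positive and negative controls per plate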
MrgX1 PAM: allosterically activates human MrgX1 receptor signaling | B-score at 10 µM | Q96LB2 | MrgX1-HEK293, Fluo-4 calcium flux, FDSS; stronger effect = higher value | hit rate 0.63% among 310,000;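 active = plate-corrected calcium response at least 3 library SD above typical, normal starting fluorescence, not activating the receptor alone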;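 note: compound read alongside a low EC10 to EC30 dose of BAM8-22 agonist; peak minus trough fluorescence over baseline measured at the second addition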
MrgX1 ag confirm: reconfirmed activator of human MrgX1 receptor signaling | hit rate 78% among 600 | activation, % at 10 µM | shares compounds with MrgX1 agonist | MrgX1-HEK293, Fluo-4 calcium fluorescence, FDSS;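 active = calcium signal rise, corrected for plate position, at least 3 library SD high, with starting brightness within 5 such deviations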
MrgX1 allo conf: human MrgX1 positive allosteric modulation, re-confirmation; hit rate 13% among 1,200; shares compounds with MrgX1 PAM; AID 602413; MrgX1-HEK293, Fluo-4 calcium fluorescence, FDSS; activation (ratio percentage), % at 10 µM;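 active = ratio at least 3 SD above the weak peptide control, stable starting fluorescence, no direct agonism earlier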;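 note: compound followed by low BAM8-22 agonist challenge near EC20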
HEK293 Ca flux: counter-screen for MrgX1 antagonists: effect in parental HEK293 cells; shares compounds with MrgX1 antagonist; Fluo-4 calcium fluorescence, FDSS; fluorescence ratio F(max-min)/F0 at 10 µM; hit rate 2% among 4,000;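 active = duplicate-averaged calcium fluorescence ratio at least three times the standard deviation of buffer wells, a nonspecific response in parental cells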
HEK293 Ca counter: activity in parental HEK293 cells without MrgX1 | parental HEK293 calcium flux, Fluo-4 fluorescence ratio; stronger effect = higher value | shares compounds with MrgX1 antagonist | fluorescence ratio F(max-min)/F0 at 10 µM | hit rate 0.4% among 4,000 | AID 624114;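 active = calcium fluorescence ratio, averaged over duplicates, at least 3 SD of the buffer-well ratio, meaning a nonspecific response in receptor-free cells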;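 note: untransfected parental HEK293 lacking MrgX1 used as counterscreen for MrgX1 allosteric activators; fluorescence change taken during the second addition on a kinetic imager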
HEK293 Ca cntr2: MrgX1 activator counter-screen hit in parental HEK293 cells; shares compounds with MrgX1 antagonist; Fluo-4 calcium fluorescence (FDSS); stronger effect = higher value; fluorescence ratio F(max-min)/F0 at 10 µM; hit rate 8.7% among 4,000;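 active = calcium fluorescence ratio at least three times the spread of buffer wells, meaning a non-specific response in parental cells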
A number is an active result; 0 = inactive; - = no result given.

SMILES	MrgX1 antagonist	RGS4 inh	PHOSPHO1 inh	RGS4 pot	MrgX1 agonist	MrgX1 PAM	MrgX1 ag confirm	HEK293 Ca flux	HEK293 Ca counter	HEK293 Ca cntr2	others
O=C(O)c1cc([N+](=O)[O-])c(NCCC2=CCCCC2)c([N+](=O)[O-])c1	0	0	0	0	0	0	-	-	-	-
O=C(O)c1cccc(N2C(=O)c3ccc4c5c(ccc(c35)C2=O)C(=O)N(c2cccc(C(=O)O)c2)C4=O)c1	0	0	0	0	0	7	-	0	0	0	MrgX1 allo conf=0
Cc1oc2c(c(=O)c1C)C(=O)CC(c1ccccc1)C2 (stereo not drawn)	0	0	0	0	0	0	-	-	-	-
O=[N+]([O-])c1ccc(Nc2nc(NCCO)nc(N3CCCC3)n2)cc1	0	0	0	0	0	0	-	-	-	-
COc1ccc(Nc2cc(C)c3ccccc3n2)cc1	0	0	0	0	0	15.6	-	0	0	0	MrgX1 allo conf=17.9%
CCOc1ccccc1N(CC(=O)N1CCCCCC1)S(=O)(=O)c1ccc(C)cc1	0	0	0	0	34	0	142%	0	0	50
COc1ccc(C(=O)C2CCCN(Cc3nc4ccccc4nc3C)C2)cc1OC (stereo not drawn)	0	0	0	0	0	0	-	-	-	-
CCn1c(SCC(=O)c2ccc3c(c2)OCCO3)nnc1-c1ccco1	0	0	0	0	0	0	-	-	-	-
O=C(CSc1nc2ccccc2[nH]1)Nc1ccc(F)cc1	0	0	0	0	0	0	-	-	-	-
Cc1nn(-c2cccc(Cl)c2)c2nc(-c3ccco3)cc(C(=O)O)c12	0	0	0	0	0	0	-	-	-	-
COC(=O)C1CCN(C(=O)COC(=O)c2oc3ccc(OC)cc3c2C)CC1	0	0	0	0	0	0	-	-	-	-
Cc1cc(C)c(S(=O)(=O)NCCc2ccccc2)c(C)c1	0	0	0	0	0	9.7	-	0	0	0	MrgX1 allo conf=0
CCN(CC)Cc1c(C(=O)N/N=C/c2cccc3ccccc23)nnn1-c1nonc1N	0	0	0	0	0	0	-	-	-	-
COCCn1nnnc1C(c1ccccc1OC)N1CCN(c2ccccc2F)CC1 (stereo not drawn)	0	0	0	0	0	0	-	-	-	-
CN1c2ccccc2Oc2nnc(N3CCN(Cc4ccccc4)CC3)cc21	0	0	0	0	0	12	-	0	0	0	MrgX1 allo conf=0
COc1cc(C(=O)NC(=S)NNC(=O)[C@H]2C[C@@H]2c2ccccc2)cc(OC)c1OC	0	0	0	0	96	0	386%	0	0	76
O=C1CC(c2ccccc2)c2cccc(F)c21 (stereo not drawn)	0	0	0	0	0	0	-	-	-	-
CC(OC(=O)Cn1cnc2c1c(=O)n(C)c(=O)n2C)C(=O)NC(C)c1ccc(Cl)cc1Cl (stereo not drawn)	0	0	-	0	0	0	-	-	-	-
Nc1nc(Cl)cc(Oc2ccc([N+](=O)[O-])cc2)n1	0	0	-	0	0	0	-	-	-	-
Cc1ccc(OCC(=O)Nc2oc(-c3ccccc3)c(-c3ccccc3)c2C#N)cc1	0	0	-	0	0	0	-	-	-	-
CCOc1ccccc1N(CC(=O)N1CCOCC1)S(=O)(=O)c1ccccc1	0	0	0	0	138	0	541%	0	0	103
COc1cc(C2=CCN(C(C)=O)CC2)ccc1OC(C)=O	0	0	-	0	0	0	-	-	-	-
Nc1c(C(=O)Nc2nc3ccccc3s2)sc2nc(-c3cccs3)ccc12	0	0	0	0	29	0	157%	0	0	0
CCCn1c(=O)c(C(=O)NNC(=O)c2ccccc2Cl)c(O)c2ccccc21	0	0	0	0	97	0	308%	0	0	64
CCc1nc(N)nc(N)c1-c1ccc(Cl)cc1	0	0	0	0	28	0	0	0	0	0
SMILES	MrgX1 antagonist	RGS4 inh	PHOSPHO1 inh	RGS4 pot	MrgX1 agonist	MrgX1 PAM	MrgX1 ag confirm	HEK293 Ca flux	HEK293 Ca counter	HEK293 Ca cntr2	others
CCN(CC)S(=O)(=O)c1ccc2c(c1)oc(=O)n2CC(=O)NC1CCCCC1	0	0	0	0	0	0	-	-	-	-
CCCc1[nH]n(-c2nc3ccccc3s2)c(=O)c1C=NCC(C)C	0	0	0	0	29	0	227%	0	0	59
CCN(CC)c1ncnc2c1[nH]c1ccccc12	0	0	0	0	28	0	125%	0	0	0
Cc1ccc(OCC(=O)NNC(=S)NC(=O)C(C)(C)C)c(Br)c1	0	0	0	0	66	0	508%	0	0	97
CN(CC(=O)Nc1cccc(F)c1)C(=O)c1cn(-c2ccccc2)nc1-c1ccccc1	0	0	0	0	0	0	-	-	-	-
COc1ccccc1C(=O)NNC(=S)NC(=O)c1cc(OC)c(OC)c(OC)c1	0	0	0	0	101	0	453%	0	0	93
CSc1nsc2nc(=O)c(/C=C3\C=Nc4ccccc43)c(N)n12	0	0	0	0	0	57	-	0	0	0	MrgX1 allo conf=15%
N=C(N)SCCc1cccc(CCSC(=N)N)c1	0	0	-	0	40	0	181%	0	0	0
c1ccc(CSc2ccc(-c3ccco3)nn2)cc1	0	0	0	0	0	0	-	-	-	-
Fc1ccc2[nH]c3c(NCc4ccccc4)ncnc3c2c1	0	0	0	0	38	0	251%	0	0	54
COC(=O)c1ccc(COC(=O)c2ccc(SC)cc2OC)cc1	0	0	0	0	0	0	-	-	-	-
O=C(O)CSc1ncnc2scc(-c3ccc(Br)cc3)c12	0	0	0	0	0	10	-	0	0	0	MrgX1 allo conf=0
CC(C)NC(=O)N(Cc1ccccc1)Cc1cccs1	0	0	0	0	0	0	-	-	-	-
Cc1nnc(NC(=O)CSc2ccccc2N)s1	0	0	0	0	0	0	-	-	-	-
CCCC(=O)Nc1nc(C)c(-c2csc(Nc3ccc(Cl)cc3)n2)s1	0	0	0	0	0	0	-	-	-	-
COc1ccccc1Nc1ccc(C(=O)NCc2cccs2)cn1	0	0	0	0	0	0	-	-	-	-
COc1cc(CNn2cn[nH]c2=S)cc(Br)c1OCc1ccccc1F	0	0	0	0	0	6.5	-	0	0	0	MrgX1 allo conf=0
COc1cc(C(=O)NNC(=S)NC(=O)c2ccccc2C)cc(OC)c1OC	0	0	0	0	120	0	362%	0	0	89
